The structures appear in SMILES notation.

Experiment [1] addresses T1, Melatonin receptor type 1B (Homo sapiens) (UniProt P49286).
T1 sequence (whole entry): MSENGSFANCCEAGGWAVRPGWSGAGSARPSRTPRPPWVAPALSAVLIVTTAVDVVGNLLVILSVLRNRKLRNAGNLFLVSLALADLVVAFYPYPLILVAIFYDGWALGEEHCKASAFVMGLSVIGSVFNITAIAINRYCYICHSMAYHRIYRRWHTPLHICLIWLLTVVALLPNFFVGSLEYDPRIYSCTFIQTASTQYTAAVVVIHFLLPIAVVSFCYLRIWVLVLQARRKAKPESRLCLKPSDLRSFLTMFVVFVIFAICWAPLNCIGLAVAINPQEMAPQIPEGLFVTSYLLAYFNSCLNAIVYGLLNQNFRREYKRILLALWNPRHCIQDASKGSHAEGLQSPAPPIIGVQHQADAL
As to the kind of experiment: (§1) Intrinsic activity at human MT2 receptor expressed in CHO cell membranes after 1 hr by [35S]GTPgammaS binding assay. Type of experiment: functional. In a few lines:
(§2)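 CHO-MT1 or MT2 membranes (20 µg/mL) were incubated with drug and 0.2 nM [35S]GTPγS for 1 h at room temperature. Buffer was 20 mM HEPES pH 7.4, 100 mM NaCl, 3 µM GDP, 3 mM MgCl2, 20 µg/mL saponin. Nonspecific binding was set with 10 µM GTPγS, followed by filtration. Seven concentrations in duplicate gave Emax, relative to 1 µM melatonin. Emax is the arithmetic mean ± SEM of ≥2 experiments.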
For orientation: GTPγS resists hydrolysis and so accumulates on activated G proteins.

Experiment [2] deals with T2, Melatonin receptor type 1B (Homo sapiens, UniProt P49286).
T2 sequence (P49286 whole entry): T1 sequence (whole entry)
Put plainly: Displacement of 2-[125I]-Iodomelatonin from human MT2 receptor expressed in CHO cell membranes after 120 mins by filter binding method. In a few lines: (§3)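 Membranes from CHO cells stably expressing human MT1 or MT2 were incubated with 20 pM 2-[125I]-iodomelatonin and test drug in 50 mM Tris-HCl pH 7.4, 5 mM MgCl2, for 120 min at 37 °C. Nonspecific binding was set with 1 µM melatonin. Filtration onto PEI-soaked GF/B filters. Seven concentrations in duplicate gave IC50, converted to Ki by Cheng-Prusoff. Ki is the geometric mean of ≥2 experiments.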

Experiment [3] concerns the target T3, Melatonin receptor type 1A (Homo sapiens, UniProt P48039). As to the kind of experiment: Displacement of 2-[125I]-Iodomelatonin from human MT1 receptor expressed in CHO cell membranes after 120 mins by filter binding method. In a few lines:
as §3

Experiment [4] has as its target T3, Melatonin receptor type 1A. As to the kind of experiment: Intrinsic activity at human MT1 receptor expressed in CHO cell membranes after 1 hr by [35S]GTPgammaS binding assay. Type of experiment: functional. The gist of the method:
as §2

The species entered for experiment [5] is Homo sapiens. Put plainly: Selectivity ratio of Ki for human MT1 receptor to Ki for human MT2 receptor.
Experiment [6] concerns the target T2, Melatonin receptor type 1B. The description is as §1. Type of experiment: functional. In a few lines: as §2

T3 sequence (P48039 whole entry): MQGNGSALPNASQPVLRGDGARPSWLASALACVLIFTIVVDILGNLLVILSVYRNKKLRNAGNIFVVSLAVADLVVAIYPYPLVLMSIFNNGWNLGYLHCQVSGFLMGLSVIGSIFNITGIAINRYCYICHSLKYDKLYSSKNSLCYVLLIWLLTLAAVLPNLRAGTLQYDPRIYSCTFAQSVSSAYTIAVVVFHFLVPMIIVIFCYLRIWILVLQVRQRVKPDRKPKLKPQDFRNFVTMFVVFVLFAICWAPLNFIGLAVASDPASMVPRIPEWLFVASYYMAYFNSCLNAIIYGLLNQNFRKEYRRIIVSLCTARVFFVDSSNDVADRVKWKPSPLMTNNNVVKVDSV

As to `CCC(=O)NCC1=C(c2ccccc2)c2ccccc2CC1`, the Emax (as a rule, the size of the effect at its maximum, as opposed to the concentration needed) turned out to be 30% in experiment [1] and 16% in experiment [4]. Further, the Ki (in general, the equilibrium dissociation constant of an inhibitor or competing ligand from its target) in experiment [2] turned out to be 3.8 nM; in experiment [3], 28 nM. In experiment [5], the Ratio Ki turned out to be 7.4.
For the compound `CCC(=O)NC[C@@H]1CCc2ccccc2[C@H]1c1ccccc1` (racemic), the Emax came out at 78% in experiment [1] and 61% in experiment [4]. The inhibitory constant (Ki) in experiment [2] worked out at 0.23 nM; in experiment [3] it was 62 nM. In addition, in experiment [5], the Ratio Ki stood at 270.
In experiment [1], `CCN1CC(CNC(C)=O)Cc2ccccc21` (racemic) showed an Emax of 59%. Moreover, the concentration giving a half-maximal response (EC50) (as a rule, the midpoint of the concentration-response curve) is 7 nM in experiment [6] and > 10000 nM in experiment [4]. Besides, the values for the Ki in experiment [2] and in experiment [3] were 1 nM and 20 nM, respectively. Also, in experiment [5], the Ratio Ki was determined as 20.
Take `CCC(=O)NC1Cc2ccccc2N(c2ccccc2)C1` (racemic): the values for the Emax in experiment [1] and in experiment [4] were 41% and 29%, respectively. For the same compound, the values for the concentration for a half-maximal effect (EC50) in experiment [6] and in experiment [4] were 1 nM and 20 nM, respectively. Moreover, the inhibitory constant (Ki) in experiment [2] was determined as 2 nM; in experiment [3], 22 nM. Besides, in experiment [5], the Ratio Ki worked out at 11.
As for `CCC(=O)NC[C@@H]1CN(C)c2ccccc2[C@@H]1c1ccccc1` (racemic), the figures for the Emax in experiment [1] and in experiment [4] were 75% and 82%, respectively. For the same compound, the inhibition constant Ki in experiment [2] is 0.48 nM; in experiment [3], 3.4 nM. Besides, the Ratio Ki in experiment [5] is 7.1.
For the compound `CC(=O)NCC1CNc2ccccc2C1` (racemic), the inhibitory constant (Ki) in experiment [2] is 110 nM; in experiment [3], 430 nM. Also, the Ratio Ki in experiment [5] is 3.9.
As for `CC(=O)NCC1Cc2ccccc2N(c2ccccc2)C1` (racemic) [listing 1 of 2 here], the half-maximal effective concentration (EC50) in experiment [6] and in experiment [4] was > 10000 nM throughout. Moreover, the Ki in experiment [2] is 0.3 to 1.2 nM; in experiment [3], 2.4 to 3 nM.
`CCC(=O)NC[C@@H]1CCc2ccccc2[C@@H]1c1ccccc1` (racemic): the values for the Emax in experiment [1] and in experiment [4] were 75% and 56%, respectively. In addition, the Ki in experiment [2] is 0.22 nM; in experiment [3], 3.5 nM. Moreover, the Ratio Ki in experiment [5] turned out to be 16.
As to `CC(=O)NCC1Cc2ccccc2N(Cc2ccccc2)C1` (racemic), the Emax in experiment [1] was 28%. This compound had an EC50 in experiment [6] of 3 nM. For the same compound, the inhibition constant Ki in experiment [2] worked out at 1 nM; in experiment [3], 59 nM. For the same compound, the Ratio Ki in experiment [5] came to 59.
Regarding `CC(=O)NCC1Cc2ccccc2N(C)C1` (racemic), the maximum response (Emax) in experiment [1] is 32%. Further, the EC50 in experiment [6] is 10 nM; in experiment [4] it was > 10000 nM. In addition, the Ki in experiment [2] was found to be 15 nM; in experiment [3], 83 nM. Further, the Ratio Ki in experiment [5] came to 5.5.
In turn, `CC(=O)NCC1Cc2ccccc2N(CCc2ccccc2)C1` (racemic) registered an Emax in experiment [1] of 47%. Moreover, a half-maximal response in experiment [6] (EC50) required 80 nM. For the same compound, the Ki was 47 nM in experiment [2] and 246 nM in experiment [3]. Besides, the Ratio Ki in experiment [5] stood at 5.2.
As for `CCC(=O)NC1Cc2ccccc2N(Cc2ccccc2)C1` (racemic), the EC50 in experiment [6] was > 10000 nM. Besides, the Ki in experiment [2] was 6 nM; in experiment [3] it was 892 nM. Besides, the Ratio Ki in experiment [5] was determined as 149.
In the case of `CC(=O)NCC1Cc2ccccc2N(c2ccccc2)C1` (racemic) [listing 2 of 2 here], the figures for the maximum response (Emax) in experiment [1] and in experiment [4] were 10% and 27%, respectively. Also, the Ratio Ki in experiment [5] worked out at 10.
Take `CC(=O)NCC1Cc2ccccc2N(c2ccccc2)C1` (single isomer, unassigned; (-)) [listing 1 of 2 here]: the Ki in experiment [2] came out at 1.38 nM; in experiment [3], 3.02 nM.
Regarding `CC(=O)NCC1Cc2ccccc2N(c2ccccc2)C1` (single isomer, unassigned; (-)) [listing 2 of 2 here], the maximal effect (Emax) in experiment [1] stood at 29%; in experiment [4], 30%.
Regarding `CC(=O)NCC1Cc2ccccc2N(c2ccccc2)C1` (stereo in doubt; (+)-15e) [listing 1 of 2 here], the inhibition constant (Ki) in experiment [2] stood at 0.78 nM; in experiment [3], 1.58 nM.
As for `CC(=O)NCC1Cc2ccccc2N(c2ccccc2)C1` (stereo in doubt; (+)-15e) [listing 2 of 2 here], the Emax in experiment [1] was 5%; in experiment [4], 25%.
